The values below come from ChEMBL document CHEMBL2086384, “Chiral cyclohexane 1,3-diones as inhibitors of mutant SOD1-dependent protein aggregation for the treatment of ALS” (ACS Med Chem Lett, 2012).

A short description of data set [1]: Inhibition of SOD1 G93A mutant-induced protein aggregation in MG132-treated rat PC12 cells assessed as decrease in cell death incubated for 24 hrs prior to MG132 treatment measured after 48 hrs by Calcein-AM staining method. Type of data set: cell-based. The note with it: PC-12.
Data set [2] has as its system Cerebral cortex neuron. Description: Inhibition of SOD1 G93A mutant-induced protein aggregation in MG132-treated rat primary cortical neurons assessed as decrease in cell death up to 100 uM incubated for 24 hrs prior to MG132 treatment measured after 48 hrs by Calcein-AM staining method. The format is cell-based.
Data set [3] concerns Mus musculus. As to the kind of experiment: Increase in life span of transgenic mouse expressing human SOD1 G93A mutant at 22 mg/kg. The format is functional.
The subject of data set [4] is Cerebral cortex neuron. Description: Inhibition of SOD1 G93A mutant-induced protein aggregation in MG132-treated rat primary cortical neurons assessed as decrease in cell death at 10 uM incubated for 24 hrs prior to MG132 treatment measured after 48 hrs by Calcein-AM staining method. Type of data set: cell-based.
Data set [5] in a line: Apparent permeability of the compound from apical to basal side of human Caco2 cells at 50 uM after 2 hrs. Type of data set: ADME, cell-based. The settings on record: Caco-2. On the technique in general: Caco-2 cells form a polarised layer with tight junctions and transporters.
Another data set has as its system Caco-2. As to the kind of experiment: Efflux ratio of apparent permeability from basal to apical to apical to basal side of human Caco2 cells at 50 uM after 2 hrs. Type of data set: ADME, cell-based. The settings on record: caco-2, 2 h.
A short description of data set [6]: Aqueous solubility of the compound in DMSO after 1 hr by spectrophotometry. The format is physicochemical. Summed up:
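Aqueous solubility: DMSO stock diluted into PBS to a final 1% DMSO. The limit was taken as the highest concentration showing no precipitation.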

The test system of data set [7] is Liver. As to the kind of experiment: Half life in mouse liver microsomes at 1 uM after 1 hr in presence of NADPH. The format is ADME, Microsome. Summed up:
(§1)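 Human or mouse liver microsomes; test compound at 1 μM, incubated at 37 °C for 1 h with and without NADPH. Intrinsic clearance given in mL/min/kg and half-life in min.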
For orientation: Microsomes from liver hold many membrane-bound enzymes, among them those of drug oxidation.

The test system of data set [8] is Liver. Description: Half life in mouse liver microsomes at 1 uM after 1 hr in absence of NADPH. Type of data set: ADME, Microsome. Summed up: as §1
Data set [9] can be described thus: Half life in plasma. Type of data set: ADME, cell-free.
For data set [10], the system named is Liver microsomes. Description: Half life in human liver microsomes at 1 uM after 1 hr in presence of NADPH. Type of data set: ADME, Microsome. In short, it runs like this: as §1
Data set [11] deals with Liver microsomes. As to the kind of experiment: Half life in human liver microsomes at 1 uM after 1 hr in absence of NADPH. Type of data set: ADME, Microsome. In short, it runs like this: as §1
Data set [12] in a line: Intrinsic clearance in human liver microsomes at 1 uM after 1 hr in absence of NADPH. Type of data set: ADME, Microsome. The settings on record: read-out: CLH. In short, it runs like this:
as §1

The nature of data set [13]: Apparent permeability of the compound from basal to apical side of human Caco2 cells at 50 uM after 2 hrs. Type of data set: ADME, cell-based. The note with it: Caco-2.
Data set [14] is described as follows: Drug uptake in blood at 500 mg/kg, ip at 12 hrs. Type of data set: ADME, organism-based. Further details: dose 500 mg/kg, route intraperitoneal. The note with it: read-out: Drug uptake. Summed up: (§2)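 Single i.p. dose of 500 mg/kg in mice. Blood and brain levels were sampled over time to find the maximum level and Tmax.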
Data set [15] is described as follows: Toxicity in mouse administered BID. The format is organism-based. The note with it: in vivo. Summed up:
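Tolerable dose range found in wild-type mice by escalating the dose given b.i.d.; maximum tolerated dose taken as the read-out.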

For data set [16], the system named is Mus musculus. As to the kind of experiment: Increase in life span of transgenic mouse expressing human SOD1 G93A mutant assessed as survival at 10 mg/kg administered QD until death (reference value: 125.7+/-4.3 days). Type of data set: functional. Summed up: (§3)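 Transgenic mice expressing human G93A mutant SOD1, cohorts matched for age (±3 days) and "f" generation, drawn from multiple litters. Dosed 10, 20 or 30 mg/kg once daily from 6 weeks of age until end of life; untreated G93A mice served as controls. Survival read out by Kaplan-Meier plot and reported as mean ± value in days, with p values.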

The subject of data set [17] is Liver microsomes. Description: Drug metabolism in rat liver microsomes at 10 uM after 1 hr by LC-PDA-MS/MS analysis. Type of data set: ADME, Microsome.
In data set [18] the test system is Cerebral cortex neuron. As to the kind of experiment: Inhibition of SOD1 G93A mutant-induced protein aggregation in MG132-treated rat primary cortical neurons assessed as decrease in cell death at 3 uM incubated for 24 hrs prior to MG132 treatment measured after 48 hrs by Calcein-AM staining method. Type of data set: cell-based.
Data set [19] concerns Mus musculus. As to the kind of experiment: Increase in life span of transgenic mouse expressing human SOD1 G93A mutant at 20 mg/kg administered QD until death relative to untreated-control. Type of data set: functional. In short, it runs like this:
as §3

The test system of data set [20] is Mus musculus. Description: Increase in life span of transgenic mouse expressing human SOD1 G93A mutant assessed as survival at 30 mg/kg administered QD until death (reference value: 125.7+/-4.3 days). The format is functional. In short, it runs like this:
as §3

The nature of data set [21]: Half life in blood at 500 mg/kg, ip. More on the design: dose 500 mg/kg, route intraperitoneal. The format is ADME, organism-based. Summed up: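 Compound given i.p. at 500 mg/kg. Concentrations were measured in blood, with brain levels sampled in the same study. The half-life was taken from the blood time course.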
Data set [22] is described as follows: Tmax in brain at 500 mg/kg, ip. The format is ADME, organism-based. More on the design: dose 500 mg/kg, route intraperitoneal. In short, it runs like this:
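Compound given as a single intraperitoneal dose of 500 mg/kg. Levels were followed over time in both blood and brain. Tmax is the time at which the brain concentration peaked.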

Data set [23] can be described thus: Drug uptake in brain at 500 mg/kg, ip. Type of data set: ADME, organism-based. More on the design: dose 500 mg/kg, route intraperitoneal. The settings on record: in vivo, read-out: Drug uptake. Summed up: as §2

The structures appear in SMILES notation. Calls of active or inactive are those of the source. The rule behind the calls is not given here.

As usually defined, the EC50 is the concentration giving half of the maximal effect. What is called inhibition is the change of the read-out against control, counted positive when it falls. In the case of `O=C1CC(=O)CC(c2cc(C(F)(F)F)cc(C(F)(F)F)c2)C1`, the EC50 in data set [1] is 700 nM. Also, in the data set with Cerebral cortex neuron [2], the inhibition entry was “inactive”.
Turning to `Nc1nc2ccc(OC(F)(F)F)cc2s1` [RILUZOLE], the survival at 22 mg/kg in the data set on Mus musculus [3] was determined as 10%.
`O=C1CC(=O)CC(C2CC2c2cc(C(F)(F)F)cc(C(F)(F)F)c2)C1` (racemic): in [1], the EC50 was 1000 nM. The inhibition result with Cerebral cortex neuron [2] is “Active”.
As to `CC(Oc1cc(C(F)(F)F)cc(C(F)(F)F)c1)C1CC(=O)CC(=O)C1` (racemic), the EC50 in data set [1] is 700 nM. The inhibition entry with Cerebral cortex neuron [2] was “Active”.
With `O=c1cc(COc2cc(Cl)cc(Cl)c2)[nH][nH]1`, the inhibition result in the data set with Cerebral cortex neuron [4] was “Active”.
On to `C[C@@H](Oc1cc(C(F)(F)F)cc(C(F)(F)F)c1)C1CC(=O)CC(=O)C1`, for which the EC50 in data set [1] is 1300 nM. Moreover, the inhibition result in the data set on Cerebral cortex neuron [2] was “Active”.
Usually Papp A→B stands for how fast a substance crosses the layer from the apical side. As a reminder, the Papp B→A is how fast a substance crosses the layer from the basolateral side. As for `O=C1CC(=O)CC([C@@H]2C[C@H]2c2cc(C(F)(F)F)cc(C(F)(F)F)c2)C1`, the apical-to-basolateral permeability (Papp A→B) at 2 h, 50 µM in data set [5] stood at 21.7 ×10⁻⁶ cm/s. Moreover, the Ratio in the data set on Caco-2 came out at 0.1. Also, the solubility entry in [6] is “>= 100 uM”. The t1/2 was 0.467 h in the data set on Liver [7]; 0.617 h in the data set on Liver [8]; 1.18 h in data set [9]; 0.817 h in the data set with Liver microsomes [10]; over 3 h in the data set on Liver microsomes [11]. Further, the EC50 in data set [1] was 800 nM. The inhibition result with Cerebral cortex neuron [2] was “Active”. Moreover, the CLint scaled at 1 µM in data set [12] was 12 mL/min/kg. In [13], the Papp B→A at 2 h, 50 µM turned out to be 1.1 ×10⁻⁶ cm/s.
Consider `O=C1CC(=O)CC([C@H]2C[C@@H]2c2cc(C(F)(F)F)cc(C(F)(F)F)c2)C1`, for which the EC50 in [1] is 1390 nM. For the same compound, the inhibition entry in the data set with Cerebral cortex neuron [2] is “Active”.
By half-life is commonly meant the time in which the quantity being followed falls by half. Read a high half-life as slow loss. Broadly, the Tmax is the time at which the peak concentration occurs. In the case of `C[C@H](Oc1cc(C(F)(F)F)cc(C(F)(F)F)c1)C1CC(=O)CC(=O)C1`, in data set [14], the concentration at 12 h came out at 245 µM. Also, the Papp A→B at 2 h, 50 µM in data set [5] was 24.1 ×10⁻⁶ cm/s. In addition, the Ratio in the data set with Caco-2 stood at 0.1. Further, in [6], the solubility result was “>= 100 uM”. This compound also had an MTD in data set [15] of 1280 mg/kg. Further, the Survival with Mus musculus [16] came out at 139.2 days; with Mus musculus [20], 127.9 days. The Drug metabolism entry in the data set with Liver microsomes [17] is reported as “Active”. In addition, the t1/2 was 0.867 h with Liver [7], 0.867 h in the data set with Liver [8], over 1 h in [9] and over 3 h with Liver microsomes [11]. Moreover, the inhibition in the data set on Cerebral cortex neuron [18] was over 90%. Moreover, the EC50 in data set [1] was 300 nM. The survival at 20 mg/kg in the data set with Mus musculus [19] was 13%. In addition, the inhibition entry with Cerebral cortex neuron [2] is “Active”. Also, the CLint scaled at 1 µM in data set [12] was 10 mL/min/kg. In [21], the half-life was 12 h. For the same compound, in data set [13], the Papp B→A at 2 h, 50 µM worked out at 1.5 ×10⁻⁶ cm/s. In [22], the time of peak concentration (Tmax) was determined as 12 h. The concentration in [23] was determined as 8.3 µM.
